Data set [1] deals with Plasma. The experiment in a line: AUC (0 to t) in plasma of healthy human treated with [14C]GSK2251052 at 1500 mg, iv infusion for 1 hr as single dose. Format: ADME, organism-based. The conditions noted are these: in vivo. The method, boiled down: (§1)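 Six fasted healthy men received 1500 mg [14C]GSK2251052 as a 1-h constant-rate i.v. infusion. K2EDTA plasma was sampled from predose to 72 h, with profiling samples added at 96, 144 and 336 h. Parent and M3 were measured by validated LC/MS/MS after methanol/formic acid precipitation with stable-label internal standards (range 5–10,000 ng/ml). Noncompartmental analysis used actual times, linear-up/log-down trapezoids and CL = dose/AUC(0-∞).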

Data set [2] has as its system Plasma. The experiment in a line: AUC (0 to infinity) in plasma of healthy human treated with [14C]GSK2251052 at 1500 mg, iv infusion for 1 hr as single dose. Format: ADME, organism-based. More on the design: dose 1500 mg, route intravenous, time infinity. The conditions noted are these: in vivo. A digest of the protocol: as §1
Data set [3] concerns Plasma. The experiment in a line: Cmax in plasma of healthy human treated with [14C]GSK2251052 at 1500 mg, iv infusion for 1 hr as single dose. The conditions noted are these: in vivo. The data set is classed as ADME, organism-based. Also on record: dose 1500 mg, route intravenous. A digest of the protocol: as §1
Data set [4] relates to Plasma. The experiment in a line: Half life in plasma of healthy human treated with [14C]GSK2251052 at 1500 mg, iv infusion for 1 hr as single dose. Format: ADME, organism-based. The conditions noted are these: in vivo. A digest of the protocol:
(§2)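 Healthy men got a single 1500 mg [14C] dose by 1 h i.v. infusion. K2EDTA blood was sampled up to 336 h. Radioactivity in blood and plasma was measured by LSC, with AMS for plasma below LLQ. Parent and M3 were measured by LC/MS/MS (5–10,000 ng/ml range). Noncompartmental analysis used actual times, with t1/2 = ln2/λz and Tmax observed directly, timed from infusion start.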

For data set [5], the system named is Plasma. Description: Tmax in plasma of healthy human treated with [14C]GSK2251052 at 1500 mg, iv infusion for 1 hr as single dose. Format: ADME, organism-based. The conditions noted are these: in vivo. A digest of the protocol: as §2
Data set [6] can be described thus: Drug recovery in cynomolgus monkey liver S9 fraction at pH 7.4 treated with [14C]GSK2251052 at 500 uM after 3 hrs by liquid scintillation counting in presence of NAD+. The data set is classed as ADME, subcellular, Macaca fascicularis. The conditions noted are these: s9, pH 7.4, 3 h.
Data set [7] in a line: Drug recovery in cynomolgus monkey liver S9 fraction at pH 8.4 treated with [14C]GSK2251052 at 500 uM after 3 hrs by liquid scintillation counting in presence of NAD+. The data set is classed as ADME, subcellular, Macaca fascicularis. The conditions noted are these: s9, pH 8.4, 3 h.
Data set [8] is described as follows: Drug recovery in cynomolgus monkey liver S9 fraction at pH 8.8 treated with [14C]GSK2251052 at 500 uM after 3 hrs by liquid scintillation counting in presence of NAD+. Format: ADME, subcellular, Macaca fascicularis. The conditions noted are these: s9, pH 8.8, 3 h.
Data set [9] can be described thus: Drug recovery in cynomolgus monkey liver cytosol at pH 7.4 treated with [14C]GSK2251052 at 500 uM after 3 hrs by liquid scintillation counting in presence of NAD+. The conditions noted are these: pH 7.4, 3 h. The data set is classed as ADME, Macaca fascicularis.
A short description of data set [10]: Drug recovery in cynomolgus monkey liver cytosol at pH 8.4 treated with in presence of NAD+ [14C]GSK2251052 at 500 uM after 3 hrs by liquid scintillation counting. Format: ADME, Macaca fascicularis. The conditions noted are these: pH 8.4, 3 h.
Data set [11] can be described thus: Drug recovery in cynomolgus monkey liver microsomes at pH 7.4 treated with [14C]GSK2251052 at 500 uM after 3 hrs by liquid scintillation counting in presence of NAD+. The data set is classed as ADME, Macaca fascicularis. The conditions noted are these: pH 7.4, 3 h. On the technique in general: Microsomes from liver hold many membrane-bound enzymes, among them those of drug oxidation.

Data set [12] can be described thus: Drug recovery in healthy human urine treated with [14C]GSK2251052 at 1500 mg, iv infusion for 1 hr as single dose after 120 to 336 hrs by HPLC method. The conditions noted are these: in vivo. The data set is classed as ADME, organism-based. The method, boiled down: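 Urine pooled by weight per subject over 0–120 h; 120–336 h pools from all subjects combined into one composite. Centrifuged at ~21,000g, then supernatant profiled by HPLC (Atlantis T3, ammonium acetate pH 4.5/methanol, 30°C) with radiochemical detection plus MS identification. Results are % of dose, corrected for centrifugation recovery measured by triplicate LSC.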

Data set [13] is described as follows: Drug recovery in healthy human feces treated with [14C]GSK2251052 at 1500 mg, iv infusion for 1 hr as single dose after 120 hrs by HPLC method. Format: ADME, organism-based. The conditions noted are these: in vivo. The method, boiled down: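 Feces pooled over 0–120 h per subject by sample weight. About 1 g homogenate extracted twice with 4 volumes of acetonitrile:methanol:water:formic acid (50:25:25:1) under 20 min sonication. Extracts dried and reconstituted in water:methanol 90:10. Profiled by HPLC (Atlantis T3, ammonium acetate pH 4.5/methanol, 30°C) with fraction radiocounting and Orbitrap MS. Results given as % of dose, corrected for extraction recovery.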

A short description of data set [14]: Drug metabolism in human liver cytosol assessed as ADH-mediated compound formation treated with GSK2251052 at 50 to 500 uM by spectrophotometry in presence of NAD+. Format: ADME. The conditions noted are these: TDE = time-dependent effect.
Data set [15] is described as follows: Drug metabolism assessed as purified ADH (unknown origin)-mediated compound formation treated with GSK2251052 at 50 to 500 uM by spectrophotometry in presence of NAD+. The data set is classed as ADME. The conditions noted are these: human, TDE = time-dependent effect.
A further data set relates to Liver cytosol. The experiment in a line: Drug metabolism in human liver cytosol assessed as compound formation treated with GSK2251052 at 50 to 500 uM after 3 hrs by spectrophotometry in presence of NAD+ and ADH inhibitor 4-MP. Format: ADME.
Data set [16] in a line: Drug recovery in healthy human feces treated with [14C]GSK2251052 at 1500 mg, iv infusion for 1 hr as single dose after 0 to 120 hrs by HPLC method. The conditions noted are these: in vivo.

Molecules are shown by their SMILES.

One may read the AUC as the area under the concentration-time curve, a measure of exposure. The Cmax is the peak of the concentration-time curve. Usually Tmax stands for the time at which the peak concentration occurs. `Cl.NC[C@H]1OB(O)c2c(OCCC(=O)O)cccc21`: the AUCt with Plasma [1] was 101 µg·h/mL. In the data set on Plasma [2], this compound had an AUC of 103 µg·h/mL. Besides, the Cmax in the data set with Plasma [3] amounted to 1.77 µg/mL. The same compound gave a t1/2 in the data set with Plasma [4] of 77.3 h. Besides, the Tmax in the data set on Plasma [5] came to 7 h. In addition, the Drug recovery in [6] was 7.7%; in data set [7] it was 6.7%; in [8], 4.3%; in [9], 1.7%; in data set [10] it was 0.9%; in data set [11], 2.5%. Moreover, the Drug recovery in data set [12] (in the assay text read “0 to 120 hrs” for “120 to 336 hrs”) amounted to 43.8%; in [13], 3.3%; in data set [16], 3.3%. For the same compound, the Drug metabolism entry in data set [14] is “tde”; in data set [15], “tde”; with Liver cytosol it was “metabolite_not_detected”.
As for `CC(=O)NC[C@H]1OB(O)c2c(OCCC(=O)O)cccc21`, the Drug recovery result in data set [12] (BLD = below limit of detection) is on record as “BLD”.
